Results from different studies.
Lines come from different studies, so protocols differ.
Cell line: PC-3
Read-out: cell growth or viability

| SMILES | test | setting | quantity | result |
| --- | --- | --- | --- | --- |
| Cc1nc(Nc2ccc3c(c2)C(C)(C)C(=O)N3)c2ccccc2n1 | MTT | – | IC50 | 34.3 µM |
| CC(=NNC(=O)COc1ccc2c(C)c(Cc3ccccc3)c(=O)oc2c1C)c1ccc(Br)cc1 | MTT | 250 µg/mL | viability | 3.08% |
| Cc1nc(Nc2ccc3c(c2)/C(=C/c2ccccc2C)C(=O)N3C)c2ccccc2n1 | MTT | – | IC50 | 15.9 µM |
| COc1ccc(-c2cc(-c3ccc(Br)cc3)c3c(=O)n(C)c(=O)n(C)c3n2)cc1 | MTT | 48 h | IC50 | 8.58 µM |
| CCc1c(C)c2ccc(OCc3nnc(S)n3N)c(C)c2oc1=O | MTT | 31.25 µg/mL | viability | 58.5% |
| Cc1nc(Nc2ccc3c(c2)C(C)(C)C(=O)N3C)c2ccccc2n1 | MTT | – | IC50 | 26.3 µM |
| Cc1c(Cc2ccccc2)c(=O)oc2c(C)c(OCC(=O)NN=Cc3ccccc3)ccc12 | MTT | 62.5 µg/mL | viability | 26.3% |
| Cc1nc(Nc2ccc3c(c2)/C(=C/c2ccccc2Cl)C(=O)N3)c2ccccc2n1 | MTT | – | IC50 | 2.45 µM |
| C=CC(=O)c1cccnc1Nc1cc(C(F)(F)F)ccc1OC | SRB | 48 h | GI50 | 5.58 µM |
| CCc1c(C)c2ccc(OCC(=O)NNC(=S)Nc3ccccc3)c(C)c2oc1=O | MTT | 1000 µg/mL | viability | 2.47% |
| Nc1n[nH]c2nc(-c3cccc(O)c3)cc(-c3cc4cc(Cl)ccc4nc3N3CCOCC3)c12 | MTT | 72 h | IC50 | 0.166 µM |
| COc1cc2ncnc(Nc3ccc4c(c3)/C(=C/c3ccccc3)C(=O)N4)c2cc1OC | MTT | – | IC50 | 4.17 µM |
| Cc1nc2ccc(CN(C)c3ccc(C(=O)N[C@@H](CCC(=O)O)C(=O)O)s3)cc2c(=O)[nH]1 | MTT | 48 h | IC50 | 3.09 µM |
| Cc1c(Cc2ccccc2)c(=O)oc2c(C)c(OCC(=O)NN=Cc3ccc([N+](=O)[O-])cc3)ccc12 | MTT | 31.25 µg/mL | viability | 31.3% |
| COc1ccc(-c2cc(-c3cccc(Br)c3)c3c(=O)[nH]c(=O)[nH]c3n2)cc1 | MTT | 48 h | IC50 | 18.5 µM |
| CCOc1ccc2c(C)c(CC)c(=O)oc2c1C | MTT | 500 µg/mL | viability | 7.6% |
| COc1ccc(-c2cc(-c3ccccc3Cl)c3c(=O)n(C)c(=O)n(C)c3n2)cc1 | MTT | 48 h | IC50 | 6.79 µM |
| Cc1c(Cc2ccccc2)c(=O)oc2c(C)c(OCC(=O)NN=Cc3ccc(Cl)cc3)ccc12 | MTT | 500 µg/mL | viability | 5.27% |
| COc1ccc(-c2cc(-c3ccc(Cl)cc3)c3c(=O)n(C)c(=O)n(C)c3n2)cc1 | MTT | 48 h | IC50 | 13.5 µM |
| C=CCOc1ccc2c(C)c(CC)c(=O)oc2c1C | MTT | 125 µg/mL | viability | 95.8% |
| COc1ccc(-c2cc(-c3ccc(Cl)cc3)c3c(=O)[nH]c(=O)[nH]c3n2)cc1 | MTT | 48 h | IC50 | 5.24 µM |
| O=C(NO)c1ccc(CNc2nc3cccc(-c4ccc5c(c4)OCO5)n3n2)cc1 | SRB | – | GI50 | 0.63 µM |
| COc1ccc(-c2cc(-c3ccc(N(C)C)cc3)c3c(=O)n(C)c(=O)n(C)c3n2)cc1 | MTT | 48 h | IC50 | 5.18 µM |
| C=CC(=O)c1cccnc1Nc1cc(C(F)(F)F)ccc1OCc1ccccc1 | SRB | 48 h | GI50 | 19 µM |
| Cc1nc(NC(=O)N2CCC[C@H]2C(N)=O)sc1-c1ccnc(C(C)(C)C(F)(F)F)c1 | MTT | – | IC50 | 47.7 µM |
| COc1ccc(-c2cc(-c3ccccc3Cl)c3c(=O)[nH]c(=O)[nH]c3n2)cc1 | MTT | 48 h | IC50 | 28.4 µM |
